Measurements from ChEMBL document CHEMBL1921778, “Rational design and synthesis of aminopiperazinones as β-secretase (BACE) inhibitors” (Bioorg Med Chem Lett, 2011).
Active and inactive are the calls of the source. The calls are words filed in the database; no cut-off is given here.

Assays:
[1] = Plasma concentration in mouse at 60 mg/kg, sc after 2 hrs; assay type: ADME, organism-based; parameters: dose 60 mg/kg, route subcutaneous
Procedure, shortened: (§1)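 Mice dosed subcutaneously; brain and plasma drug levels measured at 1, 2 and 4 h post-dose, brain in ng/g, plasma in ng/ml.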

[2] = Plasma concentration in mouse at 60 mg/kg, sc after 4 hrs; assay type: ADME, organism-based; parameters: dose 60 mg/kg, route subcutaneous; procedure, shortened: as §1
[3] = Drug uptake in mouse brain at 60 mg/kg, sc after 1 hr; assay type: ADME, organism-based; parameters: dose 60 mg/kg, route subcutaneous; conditions: read-out: Drug uptake; procedure, shortened: as §1
[4] = Drug uptake in mouse brain at 60 mg/kg, sc after 2 hrs; assay type: ADME, organism-based; parameters: dose 60 mg/kg, route subcutaneous; conditions: read-out: Drug uptake; procedure, shortened: as §1
[5] = Drug uptake in mouse brain at 60 mg/kg, sc after 4 hrs; assay type: ADME, organism-based; parameters: dose 60 mg/kg, route subcutaneous; conditions: read-out: Drug uptake; procedure, shortened: as §1
Mus musculus [6] = experiment: Antialzheimer activity in CD1 mouse brain assessed as reduction of amyloid beta TOT production at 60 mg/kg, sc after 1 hr using fluorogenic peroxidase as substrate by ELISA; assay type: functional; parameters: scale not given: the % may be the effect or the level left; conditions: route subcutaneous
Procedure, shortened: (§2)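 Male CD1 mice (22-28 g), fasted overnight, given single subcutaneous dose in 20% hydroxypropyl β-cyclodextrin; vehicle/untreated controls. Soluble AβTOT by sandwich ELISA (capture JRF/rAb/2, biotinylated 4G8), Aβ1-40 standards 10000–0.3 pg/ml, overnight 4 °C, QuantaBlu fluorogenic read-out.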

Mus musculus [7] = experiment: Antialzheimer activity in CD1 mouse brain assessed as reduction of amyloid beta TOT production at 60 mg/kg, sc after 2 hrs using fluorogenic peroxidase as substrate by ELISA; assay type: functional; parameters: scale not given: the % may be the effect or the level left; conditions: route subcutaneous; procedure, shortened: as §2
Mus musculus [8] = experiment: Antialzheimer activity in CD1 mouse brain assessed as reduction of amyloid beta TOT production at 60 mg/kg, sc after 4 hrs using fluorogenic peroxidase as substrate by ELISA; assay type: functional; parameters: scale not given: the % may be the effect or the level left; conditions: route subcutaneous; procedure, shortened: as §2
[9] = Plasma concentration in mouse at 60 mg/kg, sc after 1 hr; assay type: ADME, organism-based; parameters: dose 60 mg/kg, route subcutaneous; procedure, shortened: as §1
Mus musculus [10] = experiment: Antialzheimer activity in CD1 mouse brain assessed as reduction of amyloid beta TOT production at 30 mg/kg, sc after 2 hrs using fluorogenic peroxidase as substrate by ELISA; assay type: functional, organism-based; parameters: dose 30 mg/kg; procedure, shortened: as §2
Mus musculus [11] = experiment: Antialzheimer activity in CD1 mouse brain assessed as reduction of amyloid beta TOT production at 30 mg/kg, sc after 4 hrs using fluorogenic peroxidase as substrate by ELISA; assay type: functional, organism-based; parameters: dose 30 mg/kg; procedure, shortened: as §2
[12] = Dissociation constant, pKa of the compound; assay type: physicochemical
Beta-secretase 1 [13] = biological target: T1, Beta-secretase 1 (Homo sapiens, UniProt P56817); experiment: Inhibition of human recombinant BACE1 using fluorescent Mca-Ser-Glu-Val-Asn-Leu-Asp-Ala-Glu-Phe-Lys(Dnp)-OH peptide as substrate after 1 hr by spectroflurorimeter analysis
Beta-secretase 1 [14] = biological target: T1, Beta-secretase 1; experiment: Inhibition of human BACE1-mediated amyloid beta 42 secretion in human SKNBE2 cells expressing human APP695 after 18 hrs by sandwich alphalisa assay; assay type: cell-based
Beta-secretase 1 [15] = biological target: T1, Beta-secretase 1; experiment: Inhibition of human BACE1-mediated amyloid beta TOT secretion in human SKNBE2 cells expressing human APP695 after 18 hrs by sandwich alphalisa assay; assay type: cell-based
Procedure, shortened: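 SKNBE2 human neuroblastoma cells expressing wild-type hAPP695 exposed to diluted compound for 18 h; secreted AβTOT in medium quantified by sandwich AlphaLISA using biotinylated AbN/25 on streptavidin beads and 4G8 detection antibody.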

[16] = Plasma concentration in mouse at 30 mg/kg, sc after 1 hr; assay type: ADME, organism-based; parameters: dose 30 mg/kg, route subcutaneous; procedure, shortened: as §1
[17] = Plasma concentration in mouse at 30 mg/kg, sc after 2 hrs; assay type: ADME, organism-based; parameters: dose 30 mg/kg, route subcutaneous; procedure, shortened: as §1
[18] = Plasma concentration in mouse at 30 mg/kg, sc after 4 hrs; assay type: ADME, organism-based; parameters: dose 30 mg/kg, route subcutaneous; procedure, shortened: as §1
[19] = Drug uptake in mouse brain at 30 mg/kg, sc after 1 hr; assay type: ADME, organism-based; parameters: dose 30 mg/kg, route subcutaneous; conditions: read-out: Drug uptake; procedure, shortened: as §1
[20] = Drug uptake in mouse brain at 30 mg/kg, sc after 2 hrs; assay type: ADME, organism-based; parameters: dose 30 mg/kg, route subcutaneous; conditions: read-out: Drug uptake; procedure, shortened: as §1
[21] = Drug uptake in mouse brain at 30 mg/kg, sc after 4 hrs; assay type: ADME, organism-based; parameters: dose 30 mg/kg, route subcutaneous; conditions: read-out: Drug uptake; procedure, shortened: as §1
Mus musculus [22] = experiment: Antialzheimer activity in CD1 mouse brain assessed as reduction of amyloid beta TOT production at 30 mg/kg, sc after 1 hr using fluorogenic peroxidase as substrate by ELISA; assay type: functional; parameters: scale not given: the % may be the effect or the level left; conditions: route subcutaneous; procedure, shortened: as §2

T1 sequence (P56817 whole entry): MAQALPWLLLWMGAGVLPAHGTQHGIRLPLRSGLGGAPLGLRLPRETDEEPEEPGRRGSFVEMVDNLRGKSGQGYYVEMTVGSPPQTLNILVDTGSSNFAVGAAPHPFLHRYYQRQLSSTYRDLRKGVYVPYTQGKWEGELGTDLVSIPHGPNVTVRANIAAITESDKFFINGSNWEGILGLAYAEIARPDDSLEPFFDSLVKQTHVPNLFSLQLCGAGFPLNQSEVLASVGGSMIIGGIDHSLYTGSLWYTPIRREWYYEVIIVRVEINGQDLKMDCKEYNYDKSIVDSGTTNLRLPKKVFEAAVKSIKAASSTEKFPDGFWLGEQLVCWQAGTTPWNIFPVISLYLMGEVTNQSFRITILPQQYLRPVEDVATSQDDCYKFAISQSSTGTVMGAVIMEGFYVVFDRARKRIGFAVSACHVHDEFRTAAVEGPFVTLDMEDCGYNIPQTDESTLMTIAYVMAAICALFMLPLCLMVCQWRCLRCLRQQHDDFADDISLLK

Row | SMILES | pKa [12] | IC50 (Beta-secretase 1 [13]) | IC50 (Beta-secretase 1 [14]) | IC50 (Beta-secretase 1 [15]) | other results
1 | CN1CC(C)(c2cc(NC(=O)c3ccc(Cl)cn3)ccc2F)N=C(N)C1=O (single isomer, unassigned; enantiomer 2) | – | – | – | – | concentration at 2 h [1]: 2460 ng/mL; concentration at 4 h [2]: 270 ng/mL; concentration at 1 h [3]: 8080 ng/g; concentration at 2 h [4]: 3340 ng/g; concentration at 4 h [5]: 347 ng/g; Activity (Mus musculus [6]): 48%; Activity (Mus musculus [7]): 67%; Activity (Mus musculus [8]): 73%; concentration at 1 h [9]: 7140 ng/mL
2 | CN1CC(C)(c2cccc(NC(=O)c3ccc(Cl)cn3)c2)N=C(N)C1=O (racemic) [listing 1 of 2 here] | – | – | – | – | Activity (Mus musculus [10]): inactive; Activity (Mus musculus [11]): inactive
3 | CN1CC(N)=NC(C)(c2cccc(NC(=O)c3ccc(C(F)(F)F)cn3)c2)C1=O (stereo not given) | < 8 | 1380 nM | 68 nM | 79 nM | –
4 | CN1CC(C)(c2cc(NC(=O)c3ccc(Cl)cn3)ccc2F)N=C(N)C1=O (single isomer, unassigned; enantiomer 1) | < 8 | – | – | – | –
5 | Cc1cnc(C(=O)Nc2cccc(C3(C)N=C(N)CN(C)C3=O)c2)cn1 (stereo not given) | < 8 | 7080 nM | 1260 nM | 1150 nM | –
6 | CN1CC(C)(c2cccc(NC(=O)c3ccc(Cl)cn3)c2)N=C(N)C1=O (single isomer, unassigned; enantiomer 1) | 7.6 | > 30000 nM | > 10000 nM | > 10000 nM | –
7 | CN1CC(C)(c2cccc(NC(=O)c3ccc(Cl)cn3)c2)N=C(N)C1=O (racemic) [listing 2 of 2 here] | – | 550 nM | 115 nM | 107 nM | Activity (Mus musculus [22]): 34%; concentration at 1 h [16]: 993 ng/mL; concentration at 2 h [17]: 461 ng/mL; concentration at 4 h [18]: 200 ng/mL; concentration at 1 h [19]: 614 ng/g; concentration at 2 h [20]: 157 ng/g; concentration at 4 h [21]: 20.5 ng/g
8 | CN1CC(C)(c2cccc(NC(=O)c3ccc(Cl)cn3)c2)N=C(N)C1=O (single isomer, unassigned; enantiomer 2) | – | 295 nM | 83 nM | 85 nM | –

Continued, in another order:

Row | pKa [12] | IC50 (Beta-secretase 1 [13]) | IC50 (Beta-secretase 1 [14]) | IC50 (Beta-secretase 1 [15]) | SMILES | other results
9 | < 8 | 813 nM | 186 nM | 151 nM | CN1CC(N)=NC(C)(c2cccc(NC(=O)c3ccc(C#N)cn3)c2)C1=O (stereo not given) | –
10 | < 8 | – | – | – | CN1CC(N)=N[C@](C)(c2cccc(NC(=O)c3ccc(Cl)cn3)c2)C1=O | –
11 | 7.8 | – | – | – | CN1CC(N)=NC(C)(c2cccc(NC(=O)c3ccc(Cl)cn3)c2)C1=O (racemic) | concentration at 1 h [16]: 4630 ng/mL; concentration at 2 h [17]: 1710 ng/mL; concentration at 4 h [18]: 439 ng/mL; concentration at 1 h [19]: 184 ng/g; concentration at 2 h [20]: 123 ng/g; concentration at 4 h [21]: 90 ng/g
12 | < 8 | – | – | – | CN1CC(N)=N[C@@](C)(c2cccc(NC(=O)c3ccc(Cl)cn3)c2)C1=O | –
